Assay results taken from ChEMBL document CHEMBL1156079, “Imidazoquines as antimalarial and antipneumocystis agents” (J Med Chem, 2009).
Converted amounts (≈) assume the structure as drawn.

Test system: Plasmodium berghei
Assay: (§1) Antiplasmodial activity against Plasmodium berghei ANKA infected in BALB/c mice (Mus musculus) assessed as parasite-transmission to Anopheles stephensi after feeding on infected mice (Mus musculus) at 10 umol/kg, intraperitoneally administered 4 days after infection measured 10 days after 2 hrs of mosquito feeding by transmission-blocking activity assay relative to control
Format: functional
Details: not given
In short: (§2)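 Balb/C mice infected with P. berghei ANKA; after 4 days, once gametocytes were seen on Giemsa blood films, groups of six got one intraperitoneal dose (10 or 50 μmol/kg; PBS controls). At 2 h, anesthetized mice fed ca. 50 glucose-starved female An. stephensi for 2 h. Ten days later, 10 mosquitoes per cage dissected; midgut oocysts counted, giving % infected mosquitoes and mean oocysts per mosquito.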
For `COc1cc(NC(C)CCCN2C(=O)CN(C(=O)CN)C2(C)C)c2ncccc2c1` (configuration not stated), the Activity was 42.5%.

Test system: Plasmodium berghei
Assay: as §1, with “at 50” for “at 10”
Format: functional
Details: not given
In short: as §2
In the case of `COc1cc(NC(C)CCCN2C(=O)CN(C(=O)CN)C2(C)C)c2ncccc2c1` (configuration not stated), the Activity is reported as 40.5%.

Test system: not listed separately
Assay: Solubility in water
Format: physicochemical
Details: water
Molecule `COc1cc(NC(C)CCCN2C(=O)CN(C(=O)[C@H](N)C(C)C)C2(C)C)c2ncccc2c1` (some centres not stated) has a solubility of 46.5 µg/mL (≈ 102 µM). Work on `COc1cc(NC(C)CCCN2C(=O)[C@@H](C)NC2(C)C)c2ncccc2c1` (some centres not stated) yielded a solubility of 29.8 µg/mL (≈ 80.4 µM). Molecule `COc1cc(NC(C)CCCN2C(=O)CNC2(C)C)c2ncccc2c1` (configuration not stated) has a solubility of 40.5 µg/mL (≈ 114 µM). Molecule `COc1cc(NC(C)CCCN2C(=O)CN(C(=O)[C@H](N)CC(C)C)C2(C)C)c2ncccc2c1` (some centres not stated) has a solubility of 26.6 µg/mL (≈ 56.6 µM). `COc1cc(NC(C)CCCN2C(=O)CN(C(=O)CN)C2(C)C)c2ncccc2c1` (configuration not stated) showed a solubility of 150 µg/mL (≈ 363 µM).

Test system: not listed separately
Assay: Octanol/water partition coefficient, log P of the compound
Format: physicochemical
Details: not given
Work on `COc1cc(NC(C)CCCN2C(=O)CN(C(=O)[C@H](N)C(C)C)C2(C)C)c2ncccc2c1` (some centres not stated) yielded a logP of 2.93. For `COc1cc(NC(C)CCCN2C(=O)[C@@H](C)NC2(C)C)c2ncccc2c1` (some centres not stated), the logP was 3.25. For `COc1cc(NC(C)CCCN2C(=O)CNC2(C)C)c2ncccc2c1` (configuration not stated), the logP was 3.07. `COc1cc(NC(C)CCCN2C(=O)CN(C(=O)[C@H](N)CC(C)C)C2(C)C)c2ncccc2c1` (some centres not stated) showed a logP of 3.36. Work on `COc1cc(NC(C)CCCN2C(=O)CN(C(=O)CN)C2(C)C)c2ncccc2c1` (configuration not stated) yielded a logP of 2.19.

Test system: not listed separately
Assay: Chemical stability by HPLC analysis
Format: physicochemical
Details: not given
With `COc1cc(NC(C)CCCN2C(=O)CN(C(=O)[C@H](N)C(C)C)C2(C)C)c2ncccc2c1` (some centres not stated) the Stability was “Stable”. In the case of `COc1cc(NC(C)CCCN2C(=O)CN(C(=O)[C@H](N)CC(C)C)C2(C)C)c2ncccc2c1` (some centres not stated), the Stability is reported as “Stable”. With `COc1cc(NC(C)CCCN2C(=O)CN(C(=O)CN)C2(C)C)c2ncccc2c1` (configuration not stated) the Stability was “Stable”.

Test system: Plasmodium falciparum
Assay: Antiplasmodial activity against chloroquine-resistant blood stage Plasmodium falciparum W2 after 48 hrs by FACS analysis
Format: functional, organism-based
Details: W2, 48 h
With `COc1cc(N(C(C)=O)C(C)CCCN2C(=O)CN(C(C)=O)C2(C)C)c2ncccc2c1` (configuration not stated) the IC50 was greater than 10 µM. Work on `COc1cc(NC(C)CCCN2C(=O)CN(C(=O)[C@H](N)C(C)C)C2(C)C)c2ncccc2c1` (some centres not stated) yielded an IC50 of 7.9 µM. Work on `COc1cc(NC(C)CCCN2C(=O)CN(C(=O)[C@H](N)CC(C)C)C2(C)C)c2ncccc2c1` (some centres not stated) yielded an IC50 of 6.3 µM. `COc1cc(NC(C)CCCN2C(=O)CN(C(C)=O)C2(C)C)c2ncccc2c1` (configuration not stated) showed an IC50 greater than 10 µM. Molecule `COc1cc(NC(C)CCCN2C(=O)CN(C(=O)CN)C2(C)C)c2ncccc2c1` (configuration not stated) has an IC50 of 6.7 µM.

Test system: Plasmodium berghei
Assay: Antiplasmodial activity against liver-stage GFP expressing Plasmodium berghei sporozoites infected in human HuH7 cells assessed as inhibition of parasite schizonts development after 48 hrs by FACS analysis
Format: functional, organism-based
Details: Huh-7
In the case of `COc1cc(NC(C)CCCN2C(=O)CN(C(=O)[C@H](N)C(C)C)C2(C)C)c2ncccc2c1` (some centres not stated), the Activity is reported as “Dose-dependent effect”. With `COc1cc(NC(C)CCCN2C(=O)CN(C(=O)[C@H](N)CC(C)C)C2(C)C)c2ncccc2c1` (some centres not stated) the Activity was “Dose-dependent effect”. With `COc1cc(NC(C)CCCN2C(=O)CN(C(=O)CN)C2(C)C)c2ncccc2c1` (configuration not stated) the Activity was “Dose-dependent effect”.

Same assay, conditions: Huh-7, Liver
`COc1cc(NC(C)CCCN2C(=O)CN(C(=O)[C@H](N)C(C)C)C2(C)C)c2ncccc2c1` (some centres not stated) showed an IC50 of 17 µM. `COc1cc(NC(C)CCCN2C(=O)CN(C(=O)[C@H](N)CC(C)C)C2(C)C)c2ncccc2c1` (some centres not stated) gave an IC50 of 24 µM. With `COc1cc(NC(C)CCCN2C(=O)CN(C(=O)CN)C2(C)C)c2ncccc2c1` (configuration not stated) the IC50 was 22 µM.

Test system: Pneumocystis carinii
Assay: Antipneumocystis activity against Pneumocystis carinii assessed as reduction in parasite ATP content after 24 hrs by luciferin-luciferase assay
Format: functional, organism-based
Details: not given
In short: (§3)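 P. carinii from immunosuppressed, intratracheally inoculated Long Evans and Brown Norway rats, 10⁸ nuclei/ml in supplemented RPMI 1640 with 20% calf serum, pH 7.5–8.0, 380 mOsm. Compounds added in DMSO (final <0.2% v/v). Incubated at 35 °C, 10% CO₂, with daily medium change; sampled at 24, 48 and 72 h. ATP measured by luciferin-luciferase as % of untreated control; triplicate wells across isolation batches, three readings each.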
Work on `COc1cc(N(C(C)=O)C(C)CCCN2C(=O)CN(C(C)=O)C2(C)C)c2ncccc2c1` (configuration not stated) yielded an IC50 of no less than 50 µM. For `COc1cc(NC(C)CCCN2C(=O)CN(C(=O)[C@H](N)C(C)C)C2(C)C)c2ncccc2c1` (some centres not stated), the IC50 was 54.3 µM. Work on `COc1cc(NC(C)CCCN2C(=O)CN(C(=O)[C@H](N)CC(C)C)C2(C)C)c2ncccc2c1` (some centres not stated) yielded an IC50 of 31.1 µM. `COc1cc(NC(C)CCCN2C(=O)CN(C(C)=O)C2(C)C)c2ncccc2c1` (configuration not stated) gave an IC50 of no less than 50 µM. For `COc1cc(NC(C)CCCN2C(=O)CN(C(=O)CN)C2(C)C)c2ncccc2c1` (configuration not stated), the IC50 was 43.8 µM.

Test system: Pneumocystis carinii
Assay: Antipneumocystis activity against Pneumocystis carinii assessed as reduction in parasite ATP content after 48 hrs by luciferin-luciferase assay
Format: functional, organism-based
Details: not given
In short: as §3
With `COc1cc(N(C(C)=O)C(C)CCCN2C(=O)CN(C(C)=O)C2(C)C)c2ncccc2c1` (configuration not stated) the IC50 was no less than 50 µM. `COc1cc(NC(C)CCCN2C(=O)CN(C(=O)[C@H](N)C(C)C)C2(C)C)c2ncccc2c1` (some centres not stated) showed an IC50 of 20.2 µM. With `COc1cc(NC(C)CCCN2C(=O)CN(C(=O)[C@H](N)CC(C)C)C2(C)C)c2ncccc2c1` (some centres not stated) the IC50 was 17.9 µM. Work on `COc1cc(NC(C)CCCN2C(=O)CN(C(C)=O)C2(C)C)c2ncccc2c1` (configuration not stated) yielded an IC50 of 102 µM. For `COc1cc(NC(C)CCCN2C(=O)CN(C(=O)CN)C2(C)C)c2ncccc2c1` (configuration not stated), the IC50 was 37.5 µM.

Test system: Pneumocystis carinii
Assay: Antipneumocystis activity against Pneumocystis carinii assessed as reduction in parasite ATP content after 72 hrs by luciferin-luciferase assay
Format: functional, organism-based
Details: not given
In short: as §3
`COc1cc(N(C(C)=O)C(C)CCCN2C(=O)CN(C(C)=O)C2(C)C)c2ncccc2c1` (configuration not stated) showed an IC50 of no less than 50 µM. Molecule `COc1cc(NC(C)CCCN2C(=O)CN(C(=O)[C@H](N)C(C)C)C2(C)C)c2ncccc2c1` (some centres not stated) has an IC50 of 13.6 µM. `COc1cc(NC(C)CCCN2C(=O)CN(C(=O)[C@H](N)CC(C)C)C2(C)C)c2ncccc2c1` (some centres not stated) showed an IC50 of 10.9 µM. For `COc1cc(NC(C)CCCN2C(=O)CN(C(C)=O)C2(C)C)c2ncccc2c1` (configuration not stated), the IC50 was 36.7 µM. With `COc1cc(NC(C)CCCN2C(=O)CN(C(=O)CN)C2(C)C)c2ncccc2c1` (configuration not stated) the IC50 was 28.1 µM.

Test system: Pneumocystis carinii
Assay: Antipneumocystis activity against Pneumocystis carinii assessed as reduction in parasite ATP content after 24 to 72 hrs by luciferin-luciferase assay
Format: functional, organism-based
Details: not given
In short: as §3
In the case of `COc1cc(NC(C)CCCN2C(=O)CN(C(=O)[C@H](N)C(C)C)C2(C)C)c2ncccc2c1` (some centres not stated), the Activity is reported as “Dose-dependent effect”. In the case of `COc1cc(NC(C)CCCN2C(=O)CN(C(=O)[C@H](N)CC(C)C)C2(C)C)c2ncccc2c1` (some centres not stated), the Activity is reported as “Dose-dependent effect”. With `COc1cc(NC(C)CCCN2C(=O)CN(C(=O)CN)C2(C)C)c2ncccc2c1` (configuration not stated) the Activity was “Dose-dependent effect”.

Test system: Pneumocystis carinii
Assay: Antipneumocystis activity against Pneumocystis carinii assessed as reduction in parasite ATP content at < 0.2% v/v by luciferin-luciferase assay
Format: functional, organism-based
Details: TDE = time-dependent effect
With `COc1cc(NC(C)CCCN2C(=O)CN(C(=O)[C@H](N)C(C)C)C2(C)C)c2ncccc2c1` (some centres not stated) the Activity was “tde”. With `COc1cc(NC(C)CCCN2C(=O)CN(C(=O)[C@H](N)CC(C)C)C2(C)C)c2ncccc2c1` (some centres not stated) the Activity was “tde”. In the case of `COc1cc(NC(C)CCCN2C(=O)CN(C(=O)CN)C2(C)C)c2ncccc2c1` (configuration not stated), the Activity is reported as “tde”.

Test system: A549
Assay: Cytotoxicity against human A549 cells after 72 hrs
Format: cell-based
Details: A549, 72 h
`COc1cc(N(C(C)=O)C(C)CCCN2C(=O)CN(C(C)=O)C2(C)C)c2ncccc2c1` (configuration not stated) showed an IC50 greater than 100 µM. For `COc1cc(NC(C)CCCN2C(=O)CN(C(=O)[C@H](N)C(C)C)C2(C)C)c2ncccc2c1` (some centres not stated), the IC50 was 5.5 µM. Work on `COc1cc(NC(C)CCCN2C(=O)CN(C(=O)[C@H](N)CC(C)C)C2(C)C)c2ncccc2c1` (some centres not stated) yielded an IC50 of 21.2 µM. `COc1cc(NC(C)CCCN2C(=O)CN(C(C)=O)C2(C)C)c2ncccc2c1` (configuration not stated) showed an IC50 greater than 100 µM. For `COc1cc(NC(C)CCCN2C(=O)CN(C(=O)CN)C2(C)C)c2ncccc2c1` (configuration not stated), the IC50 was greater than 100 µM.

Test system: not listed separately
Assay: Selectivity index, ratio of cytotoxicity against human A549 cells to IC50 for chloroquine-resistant blood-stage Plasmodium falciparum W2
Format: toxicity, cell-based
Details: read-out: Selectivity Index
Work on `COc1cc(NC(C)CCCN2C(=O)CN(C(=O)[C@H](N)CC(C)C)C2(C)C)c2ncccc2c1` (some centres not stated) yielded a selectivity ratio of 3.5.

Organism: Homo sapiens
Assay: Half life in human plasma by HPLC analysis
Details: not given
Work on `COc1cc(NC(C)CCCN2C(=O)CN(C(=O)[C@H](N)C(C)C)C2(C)C)c2ncccc2c1` (some centres not stated) yielded a half-life greater than 72 h. `COc1cc(NC(C)CCCN2C(=O)[C@@H](C)NC2(C)C)c2ncccc2c1` (some centres not stated) gave a half-life greater than 72 h. `COc1cc(NC(C)CCCN2C(=O)CN(C(=O)[C@H](N)CC(C)C)C2(C)C)c2ncccc2c1` (some centres not stated) showed a half-life greater than 72 h. With `COc1cc(NC(C)CCCN2C(=O)CN(C(=O)CN)C2(C)C)c2ncccc2c1` (configuration not stated) the half-life was greater than 72 h.
